Published values collected from several papers.
Compare with care: the assays were run in different laboratories.
Mode: inhibitor
CDK2: Cyclin-dependent kinase 2 (CDK2, Homo sapiens, UniProt P24941)
PARP2: Poly [ADP-ribose] polymerase 2 (PARP2, Homo sapiens, UniProt Q9UGN5)

Compound	target	effect on	technique	IC50
Cc1n[nH]c2ccc3nc(-c4ccc(C(=O)NCCN5CCCC5)cc4)c4c(c3c12)CCCC4	CDK2	enzyme activity		0.31 µM
Cc1cc(O)c(-c2ccc([C@@H](C)CN(C)C)cc2)c2c1[nH]c(=O)c1sccc12	Cyclin-dependent kinase 8, with cyclin C (CDK8, Homo sapiens, UniProt P49336)	enzyme activity		> 1 µM
Cn1cc(C2=C(c3cn(CCCSC(=N)N)c4ccccc34)C(=O)NC2=O)c2ccccc21	Serine/threonine-protein kinase VRK1 (VRK1, Homo sapiens, UniProt Q99986)	enzyme activity		0.644 µM
CN(C)CCNC(=O)c1ccc(-c2nc3ccc4[nH]ncc4c3c3c2CCCCC3)cn1	CDK2	enzyme activity		0.21 µM
Cc1cccc(Cn2nnc3c4ccc(F)cc4c(=O)[nH]c32)c1	PARP2	enzyme activity		> 10 µM
Cc1n[nH]c2ccc3nc(-c4ccc(C(=O)NCCN(C)C)cc4)c4c(c3c12)CCC(C)(C)C4	CDK2	enzyme activity		> 1 µM
O=c1[nH]c2c(nnn2Cc2ccccc2)c2ccc(F)cc12	PARP2	enzyme activity		> 10 µM
Cc1n[nH]c2ccc3nc(-c4ccc(C(=O)NCCN(C)C)cc4F)c4c(c3c12)CCCC4	CDK2	enzyme activity		0.08 µM
CCc1ccc(Cn2nnc3c4ccc(F)cc4c(=O)[nH]c32)cc1	PARP2	enzyme activity	fluorescence	> 10 µM
CC(=O)N1C(=O)NC(C)=C(C(=O)OCC(C)C)C1c1cccc([N+](=O)[O-])c1 (racemic)	Voltage-dependent L-type calcium channel subunit alpha-1C (Cacna1c, Rattus norvegicus, UniProt P22002)	ion current	patch clamp	1.3 µM
COc1ccc2c(=O)[nH]c3c(nnn3Cc3ccc(C)cc3)c2c1	PARP2	enzyme activity	fluorescence	> 10 µM
NC(=O)c1cccnc1	Nicotinamide N-methyltransferase (NNMT, Homo sapiens, UniProt P40261)	enzyme activity in cells		> 31.6 µM
